Screening results deposited in PubChem by several laboratories.
Diaphorase inh = diaphorase inhibition or chemical oxidation counter-screen; AID 1217; 190,000 tested, 0.69% active; inhibition, % at 20 µM; diaphorase resazurin-to-resorufin fluorescence, NADH, 16 min; bacterial (C. kluyveri) enzyme, not human;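 active = primary screen inhibition at 20 µM above a set limit, cut at about 50% in these data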
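System: Diaphorase enzyme from Clostridium kluyveri | Amount: Enzyme working solution with 0.14 U/mL diaphorase | Benchmarks: No-NADH positive control and DMSO neutral control | Signal: Fluorescence of resorufin formed from resazurin, Ex 544/Em 590 nm | Schedule: 16-min room-temperature incubation before reading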
G6PDH counter = inhibits Leuconostoc G6PDH, flagging false hits in G6PDH-based assays | 200,000 tested, 0.12% active | AID 1020 | Purified L. mesenteroides G6PDH, diaphorase/resazurin coupled fluorescence, 45 min | inhibition, % at 5 µM
WT yeast gro inh = growth inhibition of WT yeast, mitochondrial fusion screen; mitochondrial fusion phenotypic screen, WT strain; inhibition, % at 10 µM; 190,000 tested, 2.1% active; AID 1362; in the data active = inhibition above about 58%; tested in S. cerevisiae
Diaph act CS = activates diaphorase or chemically reduces, flagging diaphorase assay artifacts; AID 1229; activation factor at 20 µM; 190,000 tested, 0.005% active; Diaphorase/resazurin coupled assay, resorufin fluorescence, 16 min; hits give high values; 1 = vehicle wells, 0 = NADH-free wells;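 active = diaphorase activity raised at least twofold by the compound at 20 µM; inactive = activation factor below 2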
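Measured by – red resorufin fluorescence at 544/590 nm excitation/emission · Test system – Clostridium kluyveri diaphorase, purified enzyme · Incubation – reaction time 16 min, room temperature · Buffer or medium – 50 mM HEPES pH 7.4 with 4.542 mM MgCl2, 0.005% Tween 20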
Lmaj promast = Leishmania major promastigote growth inhibition; Leishmania major promastigotes, resazurin fluorescence viability; inhibition, % at 10 µM; 200,000 tested, 9% active;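 also: promastigotes grown with compound for 44 hours at 28 °C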
Of the large screens only hits and unclear results are named; the others gave an inactive call. The list is not random: actives were taken first. Their share in the collection is about 11%. Rule as the data show it, unless noted: active = inhibition above about 50%; inactive = the rest.

COc1ccc(OCC(=O)N2CCN(CC3CC4C=CC3C4)CC2)cc1 (stereo unspecified)	Lmaj promast 86.8
O=C(Nc1ccccc1)N1CC2CC(C1)c1cccc(=O)n1C2 (stereo unspecified)	none
CN1CCN(/N=C/c2c(O)n(C)c(=O)n(C)c2=O)CC1	none (no result: Diaphorase inh, Diaph act CS)
CCC(=NCCCN(CC)CC)c1c(O)n(C2CCCCC2)c(=O)[nH]c1=O	Lmaj promast 91.7
O=C(Cn1nc(-c2ccccc2)ccc1=O)N1CCC2(CC1)OCCO2	none
C=CCC1(CN2CCCCCC2=O)C(=O)NC(=O)NC1=O	none
CCOC(=O)c1c(N)n(CCCOC(=O)c2ccco2)c2nc3ccccc3nc12	Lmaj promast 82.2
CN(C)c1cccc2c(C#N)ccc(N(C)C)c12	Diaphorase inh 72.1
CCC(=Nc1ccc(OC)cc1OC)c1c(O)n(C2CCCCC2)c(=O)[nH]c1=O	WT yeast gro inh 68.4
Cc1nn(Cc2ccccc2)c(Cl)c1C(=O)NC1CCCc2ccccc21 (stereo unspecified)	none
Cc1cc(=O)n(-c2ccccc2)n1-c1ccccc1	none
O=C1NC(=O)C(CCc2ccccn2)(Cc2ccc3c(c2)OCO3)C(=O)N1CCc1ccccc1 (stereo unspecified)	Lmaj promast 97.7
OC1(c2ccccc2F)CC2CCC(C1)N2CCN1CCOCC1 (stereo unspecified)	Lmaj promast 52.2
COCCOC(=O)c1c(N)n(Cc2ccco2)c2nc3ccccc3nc12	none (no result: WT yeast gro inh)
CCCCn1c(O)c(C(C)=NCC2CCCO2)c(=O)[nH]c1=O (stereo unspecified)	none
NC(=O)C1(N2CCCCC2)CCN(Cc2ccccc2)CC1	none
[O-][n+]1onc2c1CCC1N(O)CCC21O (stereo unspecified)	none
O=C(Cc1ccccc1)N1CCN(CC2CC3C=CC2C3)CC1 (stereo unspecified)	Lmaj promast 66.9
CC(C(=O)O)N(C(=O)c1ccccc1)c1ccc(F)c(Cl)c1 (stereo unspecified)	none
CCC(COC(=O)NC)NC(=O)Oc1ccccc1 (stereo unspecified)	none
CCOC(=O)C1(CCc2ccccc2)CCN(Cc2cccc3cnccc23)CC1	Lmaj promast 82.2
NS(=O)(=O)c1ccc(N=Cc2c(O)n(C3CCCCC3)c(=O)n(C3CCCCC3)c2=O)cc1	WT yeast gro inh 96.4, Lmaj promast 65.3
O=C(Cc1ccccc1)N1CCN(Cc2cccnc2)CC1	none
CCCCCn1c(=O)c(C(=O)Nc2nc(CC(=O)OCC)cs2)c(O)c2ccccc21	Lmaj promast 90.5
CN1CCC(N(C)c2ncnc3ccc(Br)cc23)CC1	Lmaj promast 52.1
CN1CCN(CCOC2c3ccccc3CSc3ccc(Cl)cc32)CC1 (stereo unspecified)	Lmaj promast 99.1
CC(C)CN(CC(C)C)C(=O)C1C2c3ccccc3C(c3ccccc32)C1C(=O)O (stereo unspecified)	none
CCOC(=O)C1(c2ccccc2)CCN(CC(=O)Nc2ccc(C)cc2)CC1	none
CCOC(=O)N1CCC(NC(=O)CCc2nc(C3=CCN(C)CC3)no2)CC1	none
COCCCNC(=O)c1c(NC(=O)c2ccco2)n(Cc2ccccc2)c2nc3ccccc3nc12	Lmaj promast 96.8
CCOC(=O)C1SC2(C(F)F)CC1(O)c1c(c(OC)c3occc3c1OC)O2 (stereo unspecified)	WT yeast gro inh 63.9
COc1ccc(C(=O)CN2CCOCC2)cc1F	none
Cc1cc(C)n2c(Br)c(CN3CC4CC(C3)c3cccc(=O)n3C4)nc2n1 (stereo unspecified)	none
Cc1cccc(-n2c(O)c(C=Nc3ccc(S(N)(=O)=O)cc3)c(=O)[nH]c2=O)c1	none
OCCNc1c2c(nc3ccccc13)CCCC2	WT yeast gro inh 65.5
CN1CCN(Cc2ccc(Br)s2)CC1	Lmaj promast 70.3
COC(=O)C1C2c3ccccc3C(c3ccccc32)C1C(=O)OC (stereo unspecified)	none
CCCCCCn1c(=O)c(C(=O)Nc2ccncc2)c(O)c2ccccc21	none (no result: Lmaj promast)
OCC12CO[C@@H]3c4ccccc4[C@H](OC1)N32 (stereo partly specified)	none
CCCCCCn1c(=O)c(C(=O)Nc2nnc(C)s2)c(O)c2ccccc21	none (no result: Diaphorase inh, Diaph act CS)
O=C(Nc1ccc(Cl)cc1C(=O)c1ccccc1)c1ccccc1	Lmaj promast 68.9
COc1cccc(C2(C#N)CCN(C)CC2)c1	none
CCC(=NCc1ccco1)c1c(O)n(C2CCCCC2)c(=O)[nH]c1=O	Lmaj promast 59.5
Clc1ccc2c(c1)C(OC1CN3CCC1CC3)c1ccccc1CS2 (stereo unspecified)	Lmaj promast 100.2
c1ccc(CNCCc2ccc3c(c2)OCO3)nc1	none
CCCCn1c(=O)c(C(=O)Nc2nnc(C(C)C)s2)c(O)c2ccccc21	WT yeast gro inh 69.1
CC[N+](C)(CC)CCCOC(=O)C(O)(c1ccccc1)C1CCCCC1 (stereo unspecified)	none
CCC(=O)c1c(O)n(C2CCCCCC2)c(=O)[nH]c1=O	none
CCCCCn1c(NC(=O)c2ccco2)c(C(=O)OCC)c2nc3ccccc3nc21	Diaphorase inh 68.3
CCn1nc(-c2ccccc2)nc2c(=O)n(C)c(=O)nc1-2	G6PDH counter 59.4
CCC(=NCc1cccnc1)c1c(O)n(C2CCCCC2)c(=O)[nH]c1=O	none
O=C(CNC(=O)c1cccc(Cl)c1)Nc1ccc(Br)cc1C(=O)c1ccccc1	Lmaj promast 59.0
CC(=NCCO)c1c(O)n(C2CCCCC2)c(=O)[nH]c1=O	none
COc1ccccc1Cn1c(SCC#N)nc2cc(C(=O)N3CCC4(CC3)OCCO4)ccc2c1=O	none
O=C1NC(=O)C(=Cc2cc(Cl)ccc2OCc2ccc(C(=O)O)cc2)C(=O)N1	Lmaj promast 93.5
CCN(CC)CCCN=C(C)c1c(O)n(C2CCCCC2)c(=O)[nH]c1=O	Lmaj promast 93.1
COc1ccc2nc(NC3=NCCN3)sc2c1	none
COc1ccc(C(CC(=O)N2CCC3(CC2)OCCO3)NS(=O)(=O)c2ccc(C)cc2)cc1 (stereo unspecified)	none
C[C@]12CC[C@@H]3c4ccc(O)c(O)c4CC[C@H]3[C@@H]1CC[C@@H]2O	Diaphorase inh 69.8 (no result: Lmaj promast)
N#Cc1ccccc1Cn1cc(C(=O)c2ccccc2F)c2ccccc21	none
CCOC(=O)C1(CCc2ccccc2)CCN(Cc2cccc3c2OCO3)CC1	Lmaj promast 79.4
CCN(CC)CCN=Cc1c(O)n(C2CCCCCC2)c(=O)[nH]c1=O	none
CCOC(=O)C1(CCc2ccccc2)CCN(Cc2csc(C(C)=O)c2)CC1	Lmaj promast 82.9
CCOC(=O)c1c(NS(=O)(=O)c2ccccc2)n(CCCOC)c2nc3ccccc3nc12	Lmaj promast 96.0
CC(C)n1nnnc1CN1CCN(C)CC1	none
O=C(Cc1ccccc1)N1CCN(CC2CC=CCC2)CC1 (stereo unspecified)	Lmaj promast 81.4
Clc1ccc(C2NCCc3[nH]cnc32)cc1 (stereo unspecified)	none
